Reference: ChEMBL document CHEMBL1649269, “In vitro activities of three new dihydrofolate reductase inhibitors against clinical isolates of gram-positive bacteria” (2009)
≈ marks a conversion by molar mass, not a printed value.

Legend:
Staphylococcus aureus [1] = assay: Antimicrobial activity against methicillin-sensitive Staphylococcus aureus by agar dilution method; assay type: functional
Outline: (§1)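 MICs against clinical MRSA or MSSA isolates by CLSI agar dilution, with S. aureus ATCC 29213 as control strain. Percentage of susceptible isolates was calculated from the MICs using CLSI breakpoints.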

Staphylococcus aureus [2] = assay: Antimicrobial activity against methicillin-sensitive Staphylococcus aureus assessed as susceptible isolates by agar dilution method; assay type: functional; outline: as §1
Staphylococcus aureus [3] = assay: Antimicrobial activity against methicillin-resistant Staphylococcus aureus by agar dilution method; assay type: functional; outline: as §1
Staphylococcus aureus [4] = assay: Antimicrobial activity against Heterovancomycin-resistant Staphylococcus aureus by agar dilution method; assay type: functional
Outline: (§2)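 Clinical S. aureus isolates classed as hVISA or VISA by population analysis profiling. MICs by CLSI agar dilution, with S. aureus ATCC 29213 as control strain.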

Staphylococcus aureus [5] = assay: Antimicrobial activity against Heterovancomycin-resistant Staphylococcus aureus assessed as susceptible isolates by agar dilution method; assay type: functional
Staphylococcus aureus [6] = assay: Antimicrobial activity against vancomycin-resistant Staphylococcus aureus by agar dilution method; assay type: functional; outline: as §2
Staphylococcus aureus [7] = assay: Antimicrobial activity against vancomycin-resistant Staphylococcus aureus assessed as susceptible isolates by agar dilution method; assay type: functional
Staphylococcus [8] = assay: Antimicrobial activity against Coagulase-negative Staphylococcus by agar dilution method; assay type: functional
Outline: (§3)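 CLSI agar dilution MIC testing of clinical isolates of staphylococci and Listeria. S. aureus ATCC 29213 and S. pneumoniae ATCC 49619 served as control strains. The percentage of susceptible isolates was calculated from CLSI breakpoints.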

Staphylococcus [9] = assay: Antimicrobial activity against Coagulase-negative Staphylococcus assessed as susceptible isolates by agar dilution method; assay type: functional; outline: as §3
[10] = system: Streptococcus sp. 'group A'; assay: Antimicrobial activity against Group A Streptococcus by agar dilution method; assay type: functional
Outline: (§4)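 Clinical isolates of beta-hemolytic streptococci, S. mitis and S. pneumoniae were tested by CLSI methodology, with Mueller-Hinton medium supplemented with 5% lysed horse blood. S. aureus ATCC 29213 and S. pneumoniae ATCC 49619 served as control strains. The percentage of susceptible isolates was derived from CLSI breakpoints.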

[11] = system: Streptococcus sp. 'group A'; assay: Antimicrobial activity against Group A Streptococcus assessed as susceptible isolates by agar dilution method; assay type: functional; outline: as §4
[12] = system: Streptococcus sp. 'group B'; assay: Antimicrobial activity against Group B Streptococcus by agar dilution method; assay type: functional; outline: as §4
[13] = system: Streptococcus sp. 'group B'; assay: Antimicrobial activity against Group B Streptococcus assessed as susceptible isolates by agar dilution method; assay type: functional; outline: as §4
[14] = Antimicrobial activity against Group C Streptococcus by agar dilution method; assay type: functional; settings: Streptococcus sp. 'group C'; outline: as §4
[15] = Antimicrobial activity against Group C Streptococcus assessed as susceptible isolates by agar dilution method; assay type: functional, Streptococcus sp. 'group C'; outline: as §4
[16] = Antimicrobial activity against Group G Streptococcus by agar dilution method; assay type: functional; settings: Streptococcus sp. 'group G'; outline: as §4
[17] = Antimicrobial activity against Group G Streptococcus assessed as susceptible isolates by agar dilution method; assay type: functional, Streptococcus sp. 'group G'; outline: as §4
Streptococcus pneumoniae [18] = assay: Antimicrobial activity against Streptococcus pneumoniae by agar dilution method; assay type: functional; outline: as §4
Streptococcus pneumoniae [19] = assay: Antimicrobial activity against Streptococcus pneumoniae assessed as susceptible isolates by agar dilution method; assay type: functional; outline: as §4
Corynebacterium sp. = assay: Antimicrobial activity against Corynebacterium spp. by agar dilution method; assay type: functional
Listeria monocytogenes = assay: Antimicrobial activity against Listeria monocytogenes by agar dilution method; assay type: functional; outline: as §3
Streptococcus mitis = assay: Antimicrobial activity against Streptococcus mitis by broth dilution method
Staphylococcus aureus [20] = assay: Antimicrobial activity against methicillin-resistant Staphylococcus aureus assessed as susceptible isolates by agar dilution method; assay type: functional; outline: as §1

| SMILES | Activity (Staphylococcus aureus [2]) [%] | MIC50 (Staphylococcus aureus [4]) [µg/mL] | MIC90 (Staphylococcus aureus [4]) [µg/mL] | Activity (Staphylococcus aureus [5]) [%] | MIC50 (Staphylococcus aureus [6]) [µg/mL] | MIC90 (Staphylococcus aureus [6]) [µg/mL] | Activity (Staphylococcus aureus [7]) [%] | MIC50 (Staphylococcus [8]) [µg/mL] | MIC90 (Staphylococcus [8]) [µg/mL] | Activity (Staphylococcus [9]) [%] | MIC50 [10] [µg/mL] | MIC90 [10] [µg/mL] | MIC50 [12] [µg/mL] | MIC90 [12] [µg/mL] | MIC50 [14] [µg/mL] | MIC90 [14] [µg/mL] | MIC50 [16] [µg/mL] | MIC90 [16] [µg/mL] | MIC50 (Streptococcus pneumoniae [18]) [µg/mL] | MIC90 (Streptococcus pneumoniae [18]) [µg/mL] | other results |
| --- | --- | --- | --- | --- | --- | --- | --- | --- | --- | --- | --- | --- | --- | --- | --- | --- | --- | --- | --- | --- | --- |
| CN(C)c1ccc(O)c2c1C[C@H]1C[C@H]3[C@H](N(C)C)C(O)=C(C(N)=O)C(=O)[C@@]3(O)C(O)=C1C2=O [MINOCYCLINE] | 100 | 0.25 (≈ 0.546 µM) | 0.5 (≈ 1.09 µM) | 92 | 1 (≈ 2.19 µM) | 4 (≈ 8.74 µM) | 96 | 0.5 (≈ 1.09 µM) | 2 (≈ 4.37 µM) | 96 | 0.12 (≈ 0.262 µM) | 0.25 (≈ 0.546 µM) | 16 (≈ 35 µM) | 32 (≈ 69.9 µM) | 0.25 (≈ 0.546 µM) | 4 (≈ 8.74 µM) | 0.25 (≈ 0.546 µM) | 16 (≈ 35 µM) | 0.25 (≈ 0.546 µM) | 0.25 (≈ 0.546 µM) | MIC (Staphylococcus aureus [1]): 0.25 µg/mL (≈ 0.546 µM); MIC50 (Staphylococcus aureus [1]): 0.25 µg/mL (≈ 0.546 µM); MIC90 (Staphylococcus aureus [1]): 0.25 µg/mL (≈ 0.546 µM); MIC (Staphylococcus aureus [3]): 0.25 µg/mL (≈ 0.546 µM); MIC50 (Staphylococcus aureus [3]): 0.25 µg/mL (≈ 0.546 µM); MIC90 (Staphylococcus aureus [3]): 0.25 µg/mL (≈ 0.546 µM); MIC [10]: 0.12 µg/mL (≈ 0.262 µM); Activity [11]: 100%; Activity [13]: 29%; Activity [15]: 84%; Activity [17]: 75%; Activity (Streptococcus pneumoniae [19]): 93%; MIC50 (Corynebacterium sp.): 2 µg/mL (≈ 4.37 µM); MIC90 (Corynebacterium sp.): 16 µg/mL (≈ 35 µM); MIC (Listeria monocytogenes): 0.25 µg/mL (≈ 0.546 µM); MIC50 (Listeria monocytogenes): 0.25 µg/mL (≈ 0.546 µM); MIC90 (Listeria monocytogenes): 16 µg/mL (≈ 35 µM); MIC (Streptococcus mitis): 0.25 µg/mL (≈ 0.546 µM); MIC50 (Streptococcus mitis): 0.25 µg/mL (≈ 0.546 µM) |
| COc1c(N2C[C@@H]3CCCN[C@@H]3C2)c(F)cc2c(=O)c(C(=O)O)cn(C3CC3)c12 [MOXIFLOXACIN] | 92 | 4 (≈ 9.96 µM) | 4 (≈ 9.96 µM) | 8 | 8 (≈ 19.9 µM) | 8 (≈ 19.9 µM) | 0 | 0.25 (≈ 0.623 µM) | 8 (≈ 19.9 µM) | 55 | 0.25 (≈ 0.623 µM) | 0.5 (≈ 1.25 µM) | 0.25 (≈ 0.623 µM) | 0.5 (≈ 1.25 µM) | 0.25 (≈ 0.623 µM) | 0.5 (≈ 1.25 µM) | 0.25 (≈ 0.623 µM) | 0.5 (≈ 1.25 µM) | 0.25 (≈ 0.623 µM) | 0.25 (≈ 0.623 µM) | Activity (Staphylococcus aureus [20]): 4%; MIC (Staphylococcus aureus [6]): 8 µg/mL (≈ 19.9 µM); MIC [10]: 0.25 µg/mL (≈ 0.623 µM); MIC [12]: 0.25 µg/mL (≈ 0.623 µM); MIC [14]: 0.25 µg/mL (≈ 0.623 µM); MIC [16]: 0.25 µg/mL (≈ 0.623 µM); Activity (Streptococcus pneumoniae [19]): 100%; MIC50 (Corynebacterium sp.): 1 µg/mL (≈ 2.49 µM); MIC90 (Corynebacterium sp.): 8 µg/mL (≈ 19.9 µM); MIC (Listeria monocytogenes): 0.5 µg/mL (≈ 1.25 µM); MIC50 (Listeria monocytogenes): 0.5 µg/mL (≈ 1.25 µM); MIC90 (Listeria monocytogenes): 1 µg/mL (≈ 2.49 µM); MIC50 (Streptococcus mitis): 0.25 µg/mL (≈ 0.623 µM) |
| COc1cc(Cc2cnc(N)nc2N)cc(OC)c1OC [TRIMETHOPRIM] | 92 | 1 (≈ 3.44 µM) | 16 (≈ 55.1 µM) | 80 | 1 (≈ 3.44 µM) | 32 (≈ 110 µM) | 71 | 16 (≈ 55.1 µM) | 32 (≈ 110 µM) | 48 | 0.5 (≈ 1.72 µM) | 1 (≈ 3.44 µM) | 1 (≈ 3.44 µM) | 1 (≈ 3.44 µM) | 0.5 (≈ 1.72 µM) | 1 (≈ 3.44 µM) | 1 (≈ 3.44 µM) | 1 (≈ 3.44 µM) | 1 (≈ 3.44 µM) | 4 (≈ 13.8 µM) | MIC50 (Staphylococcus aureus [1]): 1 µg/mL (≈ 3.44 µM); MIC90 (Staphylococcus aureus [1]): 2 µg/mL (≈ 6.89 µM); MIC50 (Staphylococcus aureus [3]): 0.25 µg/mL (≈ 0.861 µM); MIC90 (Staphylococcus aureus [3]): 32 µg/mL (≈ 110 µM); Activity (Staphylococcus aureus [20]): 80%; MIC50 (Corynebacterium sp.): 16 µg/mL (≈ 55.1 µM); MIC90 (Corynebacterium sp.): 16 µg/mL (≈ 55.1 µM); MIC50 (Listeria monocytogenes): 0.06 µg/mL (≈ 0.207 µM); MIC90 (Listeria monocytogenes): 0.06 µg/mL (≈ 0.207 µM); MIC (Streptococcus mitis): < 0.008 µg/mL; MIC50 (Streptococcus mitis): 4 µg/mL (≈ 13.8 µM) |
| CN[C@H](CC(C)C)C(=O)N[C@H]1C(=O)N[C@@H](CC(N)=O)C(=O)N[C@H]2C(=O)N[C@H]3C(=O)N[C@H](C(=O)N[C@H](C(=O)O)c4cc(O)cc(O)c4-c4cc3ccc4O)[C@H](O)c3ccc(c(Cl)c3)Oc3cc2cc(c3O[C@@H]2O[C@H](CO)[C@@H](O)[C@H](O)[C@H]2O[C@H]2C[C@](C)(N)[C@H](O)[C@H](C)O2)Oc2ccc(cc2Cl)[C@H]1O [VANCOMYCIN] | 100 | 1 (≈ 0.69 µM) | 2 (≈ 1.38 µM) | 96 | 2 (≈ 1.38 µM) | 4 (≈ 2.76 µM) | 52 | 1 (≈ 0.69 µM) | 2 (≈ 1.38 µM) | 100 | 0.25 (≈ 0.173 µM) | 0.25 (≈ 0.173 µM) | 0.25 (≈ 0.173 µM) | 0.25 (≈ 0.173 µM) | 0.12 (≈ 0.0828 µM) | 0.5 (≈ 0.345 µM) | 0.12 (≈ 0.0828 µM) | 0.12 (≈ 0.0828 µM) | 0.12 (≈ 0.0828 µM) | 0.25 (≈ 0.173 µM) | MIC50 (Staphylococcus aureus [1]): 1 µg/mL (≈ 0.69 µM); MIC90 (Staphylococcus aureus [1]): 1 µg/mL (≈ 0.69 µM); MIC50 (Staphylococcus aureus [3]): 1 µg/mL (≈ 0.69 µM); MIC90 (Staphylococcus aureus [3]): 1 µg/mL (≈ 0.69 µM); Activity (Staphylococcus aureus [20]): 100%; Activity [11]: 100%; Activity [13]: 100%; MIC [14]: 0.12 µg/mL (≈ 0.0828 µM); Activity [15]: 100%; MIC [16]: 0.12 µg/mL (≈ 0.0828 µM); Activity [17]: 100%; Activity (Streptococcus pneumoniae [19]): 100%; MIC50 (Corynebacterium sp.): 0.25 µg/mL (≈ 0.173 µM); MIC90 (Corynebacterium sp.): 0.5 µg/mL (≈ 0.345 µM); MIC (Listeria monocytogenes): 1 µg/mL (≈ 0.69 µM); MIC50 (Listeria monocytogenes): 1 µg/mL (≈ 0.69 µM); MIC90 (Listeria monocytogenes): 1 µg/mL (≈ 0.69 µM); MIC50 (Streptococcus mitis): 1 µg/mL (≈ 0.69 µM) |
